Measurements from ChEMBL document CHEMBL1143141, “Regioselective synthesis and antitumor screening of some novel N-phenylpyrazole derivatives” (Bioorg Med Chem, 2008).
Converted amounts (≈) assume the structure as drawn.

Tests used:
Ehrlich [1] = test: Antitumor activity against mouse Ehrlich ascites carcinoma cells at 100 ug/ml relative to doxorubicin after 2 hrs; assay type: functional
Procedure, shortened: (§1)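 Ehrlich ascites carcinoma cell suspension was exposed to compound for 2 h. Percent nonviable cells was scored by trypan blue dye exclusion. Potency was calculated from the percentage change relative to doxorubicin, which served as reference. Data are means with SE. Treated and control tubes were compared by one-way ANOVA with Duncan's multiple range test.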

Ehrlich [2] = test: Antitumor activity against mouse Ehrlich ascites carcinoma cells at 50 ug/ml relative to doxorubicin after 2 hrs; assay type: functional; procedure, shortened: as §1
Ehrlich [3] = test: Antitumor activity against mouse Ehrlich ascites carcinoma cells at 25 ug/ml relative to doxorubicin after 2 hrs; assay type: functional; procedure, shortened: as §1
Ehrlich [4] = test: Antitumor activity against mouse Ehrlich ascites carcinoma cells; assay type: functional, cell-based
Procedure, shortened: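 Ehrlich ascites carcinoma cell suspension was exposed to test compound at three levels (25, 50, 100) for 2 h. Nonviable cells were counted by trypan blue exclusion, using a 1:10 water dilution of a 1 g/100 ml dye stock. The IC50 was calculated against a saline control group. Doxorubicin served as positive control.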

| SMILES | Activity (Ehrlich [1]) [%] | Activity (Ehrlich [2]) [%] | Activity (Ehrlich [3]) [%] | IC50 (Ehrlich [4]) [µg/mL] |
| --- | --- | --- | --- | --- |
| CCOC(=O)c1nn(-c2ccc([N+](=O)[O-])cc2)cc1C(=O)c1c(C(=O)Nc2ccccc2)nn(-c2ccccc2)c1C | 0 | 0 | 0 | – |
| CCOC(=O)c1nn(-c2ccc(Br)cc2)cc1C(=O)c1c(C(=O)Nc2ccccc2)nn(-c2ccccc2)c1C | 20 | 10 | 0 | > 100 |
| CC(=O)c1nn(-c2ccc(C)cc2)cc1C(=O)c1c(C(=O)Nc2ccccc2)nn(-c2ccccc2)c1C | 10 | 5 | 0 | > 100 |
| Cc1c(C(=O)c2cn(-c3ccccc3)nc2-c2ccccc2)c(C(=O)Nc2ccccc2)nn1-c1ccccc1 | 0 | 0 | 0 | – |
| CC(=O)c1c(C(=O)Nc2ccccc2)nn(-c2ccccc2)c1C | 0 | 0 | 0 | – |
| Cc1c(C(=O)/C=C/N(C)C)c(C(=O)Nc2ccccc2)nn1-c1ccccc1 | 10 | 5 | 0 | > 100 |
| Cc1c(C(=O)c2cn(-c3ccccc3)nc2C(=O)Nc2ccccc2)c(C(=O)Nc2ccccc2)nn1-c1ccccc1 | 35 | 20 | 5 | 70 (≈ 124 µM) |
| CC(=O)c1nn(-c2cccc(C)c2)cc1C(=O)c1c(C(=O)Nc2ccccc2)nn(-c2ccccc2)c1C | 20 | 10 | 0 | 100 (≈ 199 µM) |
| CC(=O)c1nn(-c2ccc(Br)cc2)cc1C(=O)c1c(C(=O)Nc2ccccc2)nn(-c2ccccc2)c1C | 25 | 15 | 0 | > 100 |
| COc1cccc2c1C(=O)c1c(O)c3c(c(O)c1C2=O)C[C@@](O)(C(=O)CO)C[C@@H]3O[C@H]1C[C@H](N)[C@H](O)[C@H](C)O1 [DOXORUBICIN] | 100 | 55 | 20 | 35 (≈ 64.4 µM) |
| CCOC(=O)c1nn(-c2ccccc2)cc1C(=O)c1c(C(=O)Nc2ccccc2)nn(-c2ccccc2)c1C | 10 | 0 | 0 | > 100 |
| CC(=O)c1nn(-c2ccccc2)cc1C(=O)c1c(C(=O)Nc2ccccc2)nn(-c2ccccc2)c1C | 20 | 5 | 0 | > 100 |
